In general, EC50 refers to the concentration needed to bring the measured effect to its halfway point.

Results on 13 molecules are retold here after ChEMBL document CHEMBL4376827, “Structure-Activity Relationship Studies To Identify Affinity Probes in Bis-aryl Sulfonamides That Prolong Immune Stimuli” (J Med Chem, 2019).

The source made the active and inactive calls. No cut-off for these calls is given here.

For series [1], the species on record is Homo sapiens. In words: Activation of LPS-induced NF-kappaB activity in human THP1-Blue-NF-kappaB cells assessed as increase in SEAP reporter activity at 5 uM incubated for 20 hrs by quanti-blue SEAP assay relative to control. Put shortly:
(§1)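 THP1-Blue NF-κB cells, 10^5/well, in RPMI with 10% FBS, pen/strep and Normocin. Compound (5 μM single point or graded concentrations, 0.05% DMSO) is added together with LPS; methods give final LPS 10 μg/mL, table footnote gives 10 ng/mL. Supernatant SEAP is read after 20 h by QuantiBlue colorimetry at 630 nm.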

Series [2] can be described thus: Activation of IFNalpha signalling in human ISRE-bla THP1 cells assessed as increase in type-1 IFN-alpha induced ISRE activity preincubated for 16 hrs followed by CCF4-AM substrate addition and measured after 3 hrs by FRET based assay. Format: cell-based. The note with it: THP-1. Put shortly: (§2)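 ISRE-bla THP-1 cells, 5×10^4/well, in RPMI with 10% dialyzed FBS, 0.1 mM non-essential amino acids, 1 mM pyruvate and pen/strep. Cells are co-treated with IFN-α (final 100 U/mL) and compound: 5 μM single point or graded concentrations, 0.05% DMSO. After 16 h, CCF4-AM is added for 3 h at RT in the dark.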

The nature of series [3]: Systemic toxicity in ovalbumin immunized C57BL/6 mouse assessed as body weight loss at 50 nmol co-immunized with adjuvant MPLA and ovalbumin antigen on day 0 and 21. The note with it: in vivo. The method in brief: (§3)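 C57BL/6 mice, 7–9 weeks old, n=8/group, immunized intramuscularly (gastrocnemius) on days 0 and 21 with ovalbumin (20 μg/animal), MPLA (10 ng/animal) and compound (50 nmol/animal). Systemic toxicity monitored as behaviour change and weight loss.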

For series [4], the species on record is Homo sapiens. Put plainly: Activation of IFNalpha signalling in human ISRE-bla-THP1 cells assessed as increase in type-1 IFN-alpha induced ISRE activity at 5 uM preincubated for 16 hrs followed by CCF4-AM substrate addition and measured after 3 hrs by FRET based assay relative to control. Format: cell-based. Put shortly:
as §2

A short description of series [5]: Systemic toxicity in ovalbumin immunized C57BL/6 mouse assessed as behavioural changes at 50 nmol co-immunized with adjuvant MPLA and ovalbumin antigen on day 0 and 21. The note with it: in vivo. The method in brief: as §3
The subject of a further series is THP-1. In words: Cytotoxicity against human THP1 cells assessed as reduction in cell viability at 5 uM incubated for 18 hrs by MTT assay relative to control. As to conditions: thp-1, 18 h. A general note: Tetrazolium dyes change colour on reduction, which living cells bring about.
The species named for another series is Mus musculus. Put plainly: Co-adjuvanticity in ovalbumin immunized C57BL/6 mouse assessed as increase in OVA-specific IgG titers in blood at 100 nmol co-immunized with adjuvant MPLA and ovalbumin antigen on day 0 and 21 and measured on day 21 by ELISA. Format: functional, organism-based. Put shortly:
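C57BL/6 mice, 7–9 weeks old, n=8/group, immunized on days 0 and 21 with ovalbumin (20 μg/animal), MPLA (10 μg/animal) and compound (100 nmol/animal). Bled on day 21; OVA-specific IgG titers measured by ELISA.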
For orientation: ELISA stands for enzyme-linked immunosorbent assay.

Series [6] is described as follows: Activation of LPS-induced NF-kappaB activity in human THP1-Blue-NF-kappaB cells assessed as increase in SEAP reporter activity incubated for 20 hrs by quanti-blue SEAP assay. The method in brief:
as §1

Series [7] in a line: Stability of the compound in DMSO. Format: physicochemical.
Series [8] can be described thus: Prodrug conversion in RPMI assay medium supplemented with 10% dialyzed FBS, 100 U/ml penicillin and 100 ug/ml streptomycin assessed as N-(4-chloro-2,5-dimethoxyphenyl)-4-ethoxybenzene-sulfonamide release. Format: ADME. As to conditions: cattle.

Regarding `CCOc1ccc(S(=O)(=O)N(C)c2cc(OC)c(Cl)cc2OC)cc1`, the Activity is 235% in the series listed under Homo sapiens [1]; “Non-Toxic” in series [3]; 215% in the series listed under Homo sapiens [4]; “Non-Toxic” in series [5]; 74.5% with THP-1. Moreover, the EC50 was 840 nM in series [2] and 690 nM in [6]. Moreover, the outcome in the series listed under Mus musculus was Active.
For `CCOc1ccc(S(=O)(=O)N(C(C)=O)c2cc(OC)c(Cl)cc2OC)cc1`, the Activity is 184% in the series listed under Homo sapiens [1], 244% in the series listed under Homo sapiens [4] and 72% in the series with THP-1. In addition, the Stability result in series [7] is on record as “Stable”. Moreover, the Drug metabolism result in [8] was “Metabolite_Detected”.
As to `COc1ccc(S(=O)(=O)Nc2cc(OC)c(Cl)cc2OC)cc1`, the Activity amounted to 226% in the series filed under Homo sapiens [1], 219% in the series filed under Homo sapiens [4] and 69.6% in the series on THP-1. The EC50 in series [2] was 1400 nM; in series [6], 1850 nM.
For `CCOc1ccc(S(=O)(=O)N(CCCN)c2cc(OC)c(Cl)cc2OC)cc1.Cl` the same measures were 189%, 182%, 71%, 3040 nM and 3320 nM.
With `CCOc1ccc(S(=O)(=O)Nc2cc(OC)c(Cl)cc2OC)cc1`, the Activity in the series filed under Homo sapiens [1] is 200%; in series [3], “Non-Toxic”; in the series filed under Homo sapiens [4] it was 200%; in [5] it was “Non-Toxic”; with THP-1, 73.5%. Besides, the EC50 is 660 nM in series [2] and 600 nM in series [6]. Also, the result in the series listed under Mus musculus was Active.
As for `C#CCOc1ccc(S(=O)(=O)Nc2cc(OC)c(Cl)cc2OC)cc1`, the Activity in the series filed under Homo sapiens [1] was 97%; in the series filed under Homo sapiens [4], 99%; in the series with THP-1, 80.9%.
For `CCCCCN(c1cc(OC)c(Cl)cc1OC)S(=O)(=O)c1ccc(OCC)cc1` the same measures were 135%, 105% and 72.9%.
For `COc1cc(NS(=O)(=O)c2ccc(OC)c(N=[N+]=[N-])c2)c(OC)cc1Cl` the same measures were 104%, 104% and 87.2%.
Regarding `C#CCN(c1cc(OC)c(Cl)cc1OC)S(=O)(=O)c1ccc(OCC)cc1`, the Activity was 232% in the series listed under Homo sapiens [1], 213% in the series filed under Homo sapiens [4] and 72% in the series on THP-1.
For `CCOc1ccc(S(=O)(=O)N(CCCNC(=O)OC(C)(C)C)c2cc(OC)c(Cl)cc2OC)cc1` the same measures were 134%, 140% and 75.6%.
Consider `CCOc1ccc(S(=O)(=O)N(CCCNC(=O)CCCC[C@H]2SC[C@H]3NC(=O)N[C@H]32)c2cc(OC)c(Cl)cc2OC)cc1`, for which the Activity in the series filed under Homo sapiens [1] is 195%; in the series listed under Homo sapiens [4] it was 175%; with THP-1 it was 69.6%.
For `CCOc1ccc(S(=O)(=O)Nc2cc(OC)c([N+](=O)[O-])cc2OC)cc1` the same measures were 133%, 110% and 79.2%.
For `C#CCCCN(c1cc(OC)c(Cl)cc1OC)S(=O)(=O)c1ccc(OCC)cc1` the same measures were 182%, 184% and 70.7%.
